Results: ChEMBL document CHEMBL4261586, “Conjugation of a 5-nitrofuran-2-oyl moiety to aminoalkylimidazoles produces non-toxic nitrofurans that are efficacious in vitro and in vivo against multidrug-resistant Mycobacterium tuberculosis” (Eur J Med Chem, 2018)
Converted amounts (≈) assume the structure as drawn.

Key:
Assay type in all cases: functional
[1] = test system: Mycobacterium tuberculosis; assay: Antimycobacterial activity against multidrug-resistant Mycobacterium tuberculosis 2712 harboring rpoB S531L/katG I335V/ahpC T10 mutation after 7 days by resazurin microtitre plate assay
Method in brief: (§1)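 REMA in Middlebrook 7H9 with OADC. Three-week culture vortexed with glass beads, adjusted to 1.0 McFarland (about 3×10⁸ bacteria/mL) and diluted 20-fold. Final concentrations 1.6–200 via 2-fold dilutions; growth control plus 1% ([…] diluted) control. 7 days at 35 °C, then 0.01% resazurin for 18 h; fluorescence ex 520/em 590 nm. MIC taken where fluorescence plateaued or matched the 1% control (t-test).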

[2] = test system: Mycobacterium tuberculosis; assay: Antimycobacterial activity against multidrug-resistant Mycobacterium tuberculosis 7106 harboring rpoB S531L/katG S315T mutation after 7 days by resazurin microtitre plate assay; method in brief: as §1
[3] = test system: Mycobacterium tuberculosis; assay: Antimycobacterial activity against multidrug-resistant Mycobacterium tuberculosis 5023 harboring rpoB S531L/katG S315T mutation mutation after 7 days by resazurin microtitre plate assay; method in brief: as §1
[4] = test system: Mycobacterium tuberculosis; assay: (§2) Antitubercular activity against multidrug-resistant Mycobacterium tuberculosis 2712 infected in C57BL/6 mouse assessed as colony forming units per lung mass units at 28 mg/kg, po administered via gavage over 42 days (excluding weekends) cotreated with prothionamide, levofloxacin and p-aminosalicylic acid (reference value: 85.7 +/- 5.3 x 10^3)
[5] = test system: Mycobacterium tuberculosis; assay: as §2, with “as” for “as colony forming units per”, “index” for “units”, “1.81” for “85.7”, “0.12)” for “5.3 x 10^3)”
[6] = test system: Mycobacterium tuberculosis; assay: as §2, with “tubercular foci index” for “colony forming units per lung mass units”, “3.46” for “85.7”, “0.09)” for “5.3 x 10^3)”

Row | SMILES | MIC [1] | MIC [2] | MIC [3] | Activity [4] | Activity_index [5] | Activity_index [6]
1 | Cc1cnc(C)n1C1CCN(C(=O)c2ccc([N+](=O)[O-])o2)C1 (stereo not drawn) | 25 µg/mL (≈ 82.2 µM) | 12.5 µg/mL (≈ 41.1 µM) | 25 µg/mL (≈ 82.2 µM) |  |  | 
2 | Cc1cnc(-c2ccccc2)n1CC1CCN(C(=O)c2ccc([N+](=O)[O-])o2)C1 (stereo not drawn) | 3.1 µg/mL (≈ 8.15 µM) | 6.2 µg/mL (≈ 16.3 µM) | 6.2 µg/mL (≈ 16.3 µM) |  |  | 
3 | CCCn1c(C)cnc1C1CN(C(=O)c2ccc([N+](=O)[O-])o2)C1 | 0.8 µg/mL (≈ 2.51 µM) | 3.1 µg/mL (≈ 9.74 µM) | 3.1 µg/mL (≈ 9.74 µM) | 10.6 ×10³ CFU | 1.15 | 2.54
4 | Cc1cnc(CCNC(=O)c2ccc([N+](=O)[O-])o2)n1C1CCC1 | 12.5 µg/mL (≈ 39.3 µM) | 12.5 µg/mL (≈ 39.3 µM) | 12.5 µg/mL (≈ 39.3 µM) |  |  | 
5 | Cc1cnc(CC2CCN(C(=O)c3ccc([N+](=O)[O-])o3)C2)n1CC1CC1 (stereo not drawn) | 1.6 µg/mL (≈ 4.46 µM) | 12.5 µg/mL (≈ 34.9 µM) | 6.2 µg/mL (≈ 17.3 µM) |  |  | 
